# According to ChEMBL document CHEMBL3612019, “Revisiting 1,3,4-Oxadiazol-2-ones: Utilization in the Development of ABHD6 Inhibitors” (Bioorg Med Chem, 2015):
# Active and inactive are the calls of the source. No cut-off for these calls is given here.
# Experiments:
# [1] = molecular target: T1, Lysophosphatidylserine lipase ABHD12 (Mus musculus) (UniProt Q99LR1); experiment: Inhibition of ABHD12 in mouse whole brain membranes at 10 uM incubated for 1 hr by TAMRA-FP probe based competitive activity-based protein profiling assay; assay type: cell membranes; settings: Membrane
# T1 sequence (whole entry): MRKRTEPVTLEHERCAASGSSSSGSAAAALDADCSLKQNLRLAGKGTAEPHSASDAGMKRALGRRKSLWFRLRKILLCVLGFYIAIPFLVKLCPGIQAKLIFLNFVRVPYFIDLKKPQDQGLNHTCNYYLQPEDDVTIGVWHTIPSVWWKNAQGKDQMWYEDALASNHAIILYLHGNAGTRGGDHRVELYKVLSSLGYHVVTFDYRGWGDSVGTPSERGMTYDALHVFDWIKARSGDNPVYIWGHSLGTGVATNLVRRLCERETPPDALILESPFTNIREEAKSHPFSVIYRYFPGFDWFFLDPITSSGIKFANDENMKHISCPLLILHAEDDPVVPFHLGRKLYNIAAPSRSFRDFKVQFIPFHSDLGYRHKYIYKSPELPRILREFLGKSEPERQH
# Method in brief: (§1)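 Competitive ABPP on mouse brain membranes (100 µg) treated 1 h with DMSO or inhibitor. TAMRA-FP labelling then ran 1 h at RT (final probe 2 µM). Reaction was quenched with gel loading buffer and proteins resolved by 10% SDS–PAGE for fluorescent band read-out. WWL70 located the ABHD6 band. Gels are representative of two experiments.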
# [2] = molecular target: T2, Monoacylglycerol lipase ABHD6 (Mus musculus) (UniProt Q8R2Y0); experiment: Inhibition of ABHD6 in mouse whole brain membranes at 1 uM incubated for 1 hr by TAMRA-FP probe based competitive activity-based protein profiling assay; assay type: cell membranes; settings: Membrane; method in brief: as §1
# T2 sequence (whole entry): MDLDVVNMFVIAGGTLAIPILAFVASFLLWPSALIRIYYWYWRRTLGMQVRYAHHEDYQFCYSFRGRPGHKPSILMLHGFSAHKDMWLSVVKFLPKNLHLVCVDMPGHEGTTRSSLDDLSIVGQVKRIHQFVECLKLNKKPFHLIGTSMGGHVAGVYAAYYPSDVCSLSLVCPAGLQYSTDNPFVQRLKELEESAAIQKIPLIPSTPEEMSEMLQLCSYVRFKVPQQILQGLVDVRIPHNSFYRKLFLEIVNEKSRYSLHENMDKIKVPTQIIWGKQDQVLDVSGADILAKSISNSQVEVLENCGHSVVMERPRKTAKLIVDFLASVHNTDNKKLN
# [3] = molecular target: T3, Monoacylglycerol lipase ABHD6 (Homo sapiens, UniProt Q9BV23); experiment: Inhibition of human ABHD6 expressed in HEK293 cells at 1 uM pre-incubated for 10 mins before 2-AG substrate addition followed by rapid 40 fold compound dilution measured after 90 mins by HPLC method; assay type: cell-based
# T3 sequence (Q9BV23 whole entry): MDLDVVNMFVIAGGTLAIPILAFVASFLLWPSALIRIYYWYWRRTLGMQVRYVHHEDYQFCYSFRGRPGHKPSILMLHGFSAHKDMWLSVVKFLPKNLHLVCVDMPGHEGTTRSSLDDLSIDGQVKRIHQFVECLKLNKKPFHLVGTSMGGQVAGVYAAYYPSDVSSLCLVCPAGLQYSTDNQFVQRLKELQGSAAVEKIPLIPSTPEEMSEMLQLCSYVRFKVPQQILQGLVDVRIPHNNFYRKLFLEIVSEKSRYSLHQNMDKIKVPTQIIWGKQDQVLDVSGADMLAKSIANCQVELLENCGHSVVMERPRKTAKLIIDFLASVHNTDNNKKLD
# [4] = molecular target: T1, Lysophosphatidylserine lipase ABHD12 (Mus musculus); experiment: Inhibition of ABHD12 in mouse whole brain membranes at 32.5 uM incubated for 1 hr by TAMRA-FP probe based competitive activity-based protein profiling assay; assay type: cell membranes; settings: Membrane; method in brief: as §1
# [5] = molecular target: T4, Monoacylglycerol lipase ABHD6 (Homo sapiens) (UniProt Q9BV23); settings: HEK293, 1 uM
# T4 sequence (whole entry): T3 sequence (Q9BV23 whole entry)
# [6] = molecular target: Cannabinoid receptor 1 (Rattus norvegicus) (UniProt P20272); experiment: Agonist activity at CB1R in rat cerebellar membranes at 10 uM by [35S]GTPgammaS binding assay; assay type: functional, cell membranes; settings: Cerebellum, Membrane
# Method in brief: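 Rat cerebellar membranes, [35S]GTPγS binding. Agonist activity is read as % of basal binding. Antagonist activity is read as % of the HU210-evoked response. Compound tested at 10 µM. Values are mean (range), n = 2.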
# [7] = molecular target: T3, Monoacylglycerol lipase ABHD6; experiment: Inhibition of human ABHD6 expressed in HEK293 cells at 1 uM pre-incubated for 10 mins before 2-AG substrate addition followed by rapid 40 fold compound dilution measured after 30 mins by HPLC method; assay type: cell-based
# [8] = molecular target: T3, Monoacylglycerol lipase ABHD6; experiment: Inhibition of human ABHD6 expressed in HEK293 cells at 1 uM pre-incubated for 10 mins before 2-AG substrate addition followed by rapid 40 fold compound dilution measured after 60 mins by HPLC method; assay type: cell-based
# [9] = molecular target: T2, Monoacylglycerol lipase ABHD6 (Mus musculus); experiment: Inhibition of ABHD6 in mouse whole brain membranes at 10 uM incubated for 1 hr by TAMRA-FP probe based competitive activity-based protein profiling assay; assay type: cell membranes; settings: Membrane; method in brief: as §1
# [10] = molecular target: T5, Fatty-acid amide hydrolase 1 (Mus musculus) (UniProt O08914); experiment: Inhibition of FAAH in mouse whole brain membranes at 32.5 uM incubated for 1 hr by TAMRA-FP probe based competitive activity-based protein profiling assay; assay type: cell membranes; settings: Membrane; method in brief: as §1
# T5 sequence (whole entry): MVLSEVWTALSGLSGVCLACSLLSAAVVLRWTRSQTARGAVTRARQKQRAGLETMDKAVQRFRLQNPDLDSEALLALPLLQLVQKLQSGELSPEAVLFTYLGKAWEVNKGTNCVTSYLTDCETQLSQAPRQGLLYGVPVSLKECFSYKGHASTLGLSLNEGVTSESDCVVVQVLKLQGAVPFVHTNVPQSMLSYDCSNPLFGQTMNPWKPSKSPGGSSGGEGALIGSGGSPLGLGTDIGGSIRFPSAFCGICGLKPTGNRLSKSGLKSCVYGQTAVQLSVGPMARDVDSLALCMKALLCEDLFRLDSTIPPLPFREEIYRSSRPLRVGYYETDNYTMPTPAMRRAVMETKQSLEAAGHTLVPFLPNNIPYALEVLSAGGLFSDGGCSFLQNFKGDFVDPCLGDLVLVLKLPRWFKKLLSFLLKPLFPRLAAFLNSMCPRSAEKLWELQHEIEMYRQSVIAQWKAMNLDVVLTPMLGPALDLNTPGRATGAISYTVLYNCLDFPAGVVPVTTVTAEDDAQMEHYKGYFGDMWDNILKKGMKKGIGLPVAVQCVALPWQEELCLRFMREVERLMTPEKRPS
# Chain of Cannabinoid receptor 1 (Rattus norvegicus) (P20272 whole entry): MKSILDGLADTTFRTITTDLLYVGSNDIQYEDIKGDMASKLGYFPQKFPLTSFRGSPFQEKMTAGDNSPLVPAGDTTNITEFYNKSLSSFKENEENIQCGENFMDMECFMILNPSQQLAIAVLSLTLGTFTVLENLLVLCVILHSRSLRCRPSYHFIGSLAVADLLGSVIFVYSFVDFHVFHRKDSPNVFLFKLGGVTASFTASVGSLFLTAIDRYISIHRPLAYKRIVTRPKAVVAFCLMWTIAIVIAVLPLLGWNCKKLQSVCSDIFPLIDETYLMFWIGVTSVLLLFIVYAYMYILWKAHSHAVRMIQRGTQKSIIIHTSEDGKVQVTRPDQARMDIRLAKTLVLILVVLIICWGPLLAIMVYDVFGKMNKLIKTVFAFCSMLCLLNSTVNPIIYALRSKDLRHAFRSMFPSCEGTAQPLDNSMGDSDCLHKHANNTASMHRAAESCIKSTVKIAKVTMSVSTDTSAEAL
inhibition [1],inhibition [2],IC50 [3] [µM],inhibition [4],inhibition [5],Activity [6] [%],IC50 [7] [µM],IC50 [8] [µM],inhibition [9],inhibition [10],SMILES
Active,Active,,,,,,,,,Nc1cccc(Cn2nc(Oc3ccccc3)oc2=O)c1
inactive,,3.31,Active,Active,96,3.8,3.63,Active,Active,COc1nn(Cc2cccc(N)c2)c(=O)o1
